From PubChem
The list is not random: actives were taken first. Their share in the collection is about 2.6%.
F508del corr: F508del CFTR correction, initial screen, CFBE line, single point; CFBE cells, YFP halide quenching; stimulated with forskolin plus potentiator P3; % fluorescence drop versus neutral controls; activity (quench increase), % at 7.58 µM; hit rate 0.36% among 350,000; AID 720511, 2013;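 active = mean added fluorescence quench of at least 8% versus neutral control, with both replicates also reaching 8%; inconclusive = only one of the mean or replicate conditions met; inactive = mean below 8% and not both replicates reaching 8%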;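 note: cells transiently co-express mutant CFTR-F508del with the halide-sensitive YFP; corrector assay measuring rescue of mutant channel to the surface after 24 h compound exposure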
miR122 inh: miR-122 Renilla sensor signal increase in Huh7, primary screen, miR-122 inhibitor project, cell-based, single point, plate reader; Huh7 miR-122 Renilla luciferase sensor, 48 h; neutral wells = 0, positive control = 100; hit rate 0.3% among 340,000; activation (reporter increase), % at 12.5 µM;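 active = mean replicate activation score at least 90 and every replicate individually at or above 90; inconclusive = only one of the two criteria met; inactive = neither criterion met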;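 note: higher luciferase means less miR-122 activity so hits act as miR-122 inhibitors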
DENV2 CPE: inhibitors of DENV2 cytopathic effect, primary screen, cell-based, plate reader, single concentration; DENV2-infected cells, cytopathic effect rescue; AID 651640, 2012; hit rate 1.7% among 350,000; CPE inhibition, % at 9.99 µM; in the data active = CPE inhibition above about 20%, passing the limit was not always enough; inconclusive = no clear call, values can overlap the other calls; tested in BHK-21 cells;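 note: 0% = median of neutral control wells and 100% = median of positive control wells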
E-sel inducer: E-selectin induction in HUVECs, primary screen, imaging, HUVEC, immunofluorescence imaging, single point. AID 686992, 2013. activation, % at 7.58 µM. hit rate 0.37% among 260,000. normalized: neutral wells 0, TNF-alpha wells 100. P16581;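 active = mean E-selectin-positive cell signal at least 10% of the positive control, reached in at least 60% of replicates, without over 20% cell loss; inconclusive = no rule given, readout overlaps actives, possibly toxicity-flagged; inactive = the rest, including those meeting only one limit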
Target sequence (P16581 whole entry, looked up): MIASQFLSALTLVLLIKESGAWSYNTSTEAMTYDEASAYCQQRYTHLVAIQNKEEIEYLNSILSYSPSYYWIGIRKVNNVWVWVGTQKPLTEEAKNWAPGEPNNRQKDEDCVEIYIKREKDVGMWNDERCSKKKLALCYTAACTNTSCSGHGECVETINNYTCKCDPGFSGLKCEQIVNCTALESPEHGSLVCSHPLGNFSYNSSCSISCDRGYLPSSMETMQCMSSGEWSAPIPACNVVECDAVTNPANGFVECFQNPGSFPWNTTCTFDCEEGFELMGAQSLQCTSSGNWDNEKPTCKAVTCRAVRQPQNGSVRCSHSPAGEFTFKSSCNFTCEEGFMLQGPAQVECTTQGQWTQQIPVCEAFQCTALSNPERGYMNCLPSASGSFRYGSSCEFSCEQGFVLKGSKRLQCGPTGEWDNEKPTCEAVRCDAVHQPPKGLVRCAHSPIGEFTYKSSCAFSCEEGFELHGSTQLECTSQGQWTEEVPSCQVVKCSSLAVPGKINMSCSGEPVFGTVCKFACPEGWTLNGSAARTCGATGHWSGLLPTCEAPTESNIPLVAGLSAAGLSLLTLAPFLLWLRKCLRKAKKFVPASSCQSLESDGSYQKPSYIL
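Material: HUVEC primary endothelial cells; Amount: 3,000 cells per well; Dosing: single concentration; Medium: EGM-2 growth medium on 0.1% gelatin-coated wells; Read-out basis: percent E-selectin-positive cells; Signal: immunofluorescence imaging; Control set: TNF-alpha, DMSO.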
INS-1E GSIS act: GLuc luminescence reporter in INS-1E cells, primary screen for activators of glucose-dependent secretion of insulin; hit rate 0.61% among 370,000; INS-1E GLuc reporter insulin secretion, 2-3 h; activation, % at 16.6 µM;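 active = lowest replicate activation of at least 40%, so every replicate reaches that level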;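 note: 0% = median of neutral control wells and 100% = median of IBMX positive control wells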
ERAP1 inh: human ERAP1 aminopeptidase inhibitors, primary screen, biochemical, single point, plate reader | inhibition, % at 10.7 µM | recombinant ERAP1, Leu-AMC fluorescence, 60 min | hit rate 0.15% among 340,000;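 active = mean replicate inhibition of at least 30%, or all replicates individually reaching that 30% level; inactive = mean below 30% and not every replicate reaching it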;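 note: 0% = neutral control wells and 100% = L-leucinethiol positive control wells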
The depositor's hits bear a star; ? = inconclusive; · = no result shown; ! = a repeat was not active; [ ] = dose if it differs, or a comment.

SMILES	F508del corr	miR122 inh	DENV2 CPE	E-sel inducer	INS-1E GSIS act	ERAP1 inh
O=C(Cc1ccccn1)N1CCCCN2[C@@H](CO)[C@@H](c3ccc(Br)cc3)[C@@H]2C1	2	11[16.7 µM]	33*	0	12	3
NS(=O)(=O)c1ccc(N=Cc2c(O)n(C3CCCCC3)c(=O)n(C3CCCCC3)c2=O)cc1	·	·	·	·	739*	·
COCC(=O)N1[C@@H]2Cn3c(ccc(C4=CCCC4)c3=O)[C@H]1[C@@H](C(=O)OC)[C@@H]2CO	0	5[16.7 µM]	?	-1	19	0
COC(=O)[C@H]1[C@H](CO)[C@H]2Cn3c(ccc(-c4ccccc4)c3=O)[C@@H]1N2C(=O)c1ccccc1F	-1	0[16.7 µM]	5	0	10	2
C[C@]12CCC(OC(=O)CCC(=O)O)CC1=CCC1C2CC[C@]2(C)C(=O)CCC12 (some centres not stated)	-1	-6	-5	0	1	-2
O=C(O)[C@H]1[C@H](CO)[C@H]2Cn3c(ccc(-c4ccc(F)cc4)c3=O)[C@@H]1N2CC1CCCCC1	·	·	1	0	1	2
Cc1ccc(OC(=O)N(C)C[C@@H]2OCc3ccccc3-c3c(n(C)c4ccccc34)C(=O)N([C@@H](C)CO)C[C@H]2C)cc1	2	·	3	-3	12	-2
O=C1NC(=O)C(=Cc2c(Cl)cccc2Cl)C(=O)N1	8.7*	·	-5	0	8	4
C=C[C@@H]1C2=CCOC(=O)C2=CO[C@H]1O[C@@H]1O[C@H](CO)[C@@H](O)[C@H](O)[C@H]1O	1	-2	23*	0	-4	·
C=CCn1c(O)c(C(C)=NCCCN(C)C)c(=O)[nH]c1=O	0	·	1	50*	3	·
O=C(Cc1cccnc1)N1CCCCN2[C@H](CO)[C@@H](c3ccc(C#CC4CC4)cc3)[C@H]2C1	-4	14[16.7 µM]	7	·	·	2
CN(C)C(Cc1ccccc1)C(=O)c1ccccc1 (configuration not stated)	·	·	1	·	·	-1
COC(=O)CCCC(NC(=S)N1CC2C[C@@H](C1)Cn1c2cccc1=O)C(=O)OC (some centres not stated)	4	-5	-5	3	40*	-3
O=C(O)[C@@H]1[C@@H](CO)[C@@H]2Cn3c(ccc(C4=CCCC4)c3=O)[C@H]1N2C(=O)Cc1ccccn1	1	5[16.7 µM]	4	1	8	1
Cc1cccc(S(=O)(=O)N2[C@@H]3Cn4c(ccc(-c5ccncc5)c4=O)[C@H]2[C@@H](C(=O)O)[C@@H]3CO)c1	2	-6[16.7 µM]	?	0	5	13
O=C(Cc1ccccn1)N1CCCCN2[C@H](C1)[C@H](c1ccc(-c3ccccc3)cc1)[C@@H]2CO	-1	1[16.7 µM]	43*	0	-1	-1
O=C(NCc1cccnc1)Nc1ccc([N+](=O)[O-])cc1	-1	-4	36*	0	-13	3
COCCO[C@H]1CC[C@@]2(C)C(=CCC3C2CC[C@@]2(C)C3CC[C@]2(C)O)C1 (some centres not stated)	8.7*	2	0	0	2	1
COC(=O)C1=C(c2ccccc2)C[C@@H]2CC[C@H]1N2C(=O)N1CCOCC1	2	·	38*	0	8	·
CCCN1[C@@H]2c3cccc(=O)n3C[C@H]1[C@H](CO)[C@H]2C(=O)N(C)C	·	·	-2	0	2	-4
CC(C)c1oc(=O)cc2c1[C@@H](O)[C@H]1OC(=O)[C@@]3(C)CC[C@@H](O)[C@@]2(C)C13 (some centres not stated)	0	·	0	·	·	2
COC(=O)C1=C(c2cc3ccccc3s2)C[C@@H]2CC[C@H]1N2C(=O)NCc1ccc(F)cc1	3	·	0	0	-12	·
O=C(Cc1ccccc1)N1CC2(C1)[C@@H](c1ccccc1)[C@H](CO)N2Cc1cccc(F)c1	·	·	·	·	-16	·
COC(=O)[C@H]1N[C@H]2c3ccc(C4=CCCC4)c(=O)n3C[C@H]2[C@@H]1CO	·	·	128*	0	4	1
CC(=O)OC1CC2OC3C=C(C)CCC3(C)C1(C)C21CO1 (configuration not stated)	-9	-14	-11	·	-12	8
SMILES	F508del corr	miR122 inh	DENV2 CPE	E-sel inducer	INS-1E GSIS act	ERAP1 inh
C[C@]12CC[C@@H](O)CC1=CCC1C2CC[C@@]2(C)C1C[C@@H](F)[C@H]2O (some centres not stated)	-1	-2	33*	0	·	0
C/C=C/c1ccc([C@H]2[C@@H](CO)N3CCCCN(C(=O)Cc4ccncc4)C[C@H]23)cc1	0	-1[16.7 µM]	?	0	10	4
COc1ccc2c3c1OC1C(O)C=CC4[C@@H](C2)N(C)CC[C@]314 (some centres not stated)	1	-2	-22	·	14	-5
COC(=O)C1C(c2ccc(C)cc2)CC2CCC1N2C (configuration not stated)	3	·	28*	·	-6	-2
C[C@H](CO)N1C[C@H](C)[C@@H](CN(C)C(=O)Oc2ccccc2)OCc2ccccc2-c2c(n(C)c3ccccc23)C1=O	·	·	·	·	-33	·
Cc1c(P(=S)(c2ccccc2)c2ccccc2)[n+]2ccccc2n1C	1	2	73*!	0	-7	-4
COC(=O)C1=C(c2ccc(F)cc2OCc2ccccc2)C[C@@H]2CC[C@H]1N2C(=O)N1CCCCC1	1	-5	-11	0	-7	·
CC(=O)N1C[C@@H]2N[C@H](C1)C2c1ccccc1 (some centres not stated)	·	·	·	·	-2	·
COC(=O)C1=C(c2ccc(OC(F)(F)F)cc2)C[C@@H]2CC[C@H]1N2C(=O)N1CCCCC1	0	6	48*	0	·	0
COc1ccc(/C=N\N=C(N)N)cc1	·	·	-9	·	6	-7
CC=Cc1ccc2n(c1=O)C[C@H]1[C@H](CO)[C@@H](C(=O)OC)[C@@H]2N1CC1CCOCC1 (mixture of isomers)	·	·	-6	0	10	2
O=C(NCc1cccnc1)Nc1ccccc1Cl	2	1	9	0	10	1
COC1CC2C=C(C)C=CC=CC(=O)NC(c3ccccc3)CC=CCCC(O)CC(=O)C2=C1O (configuration not stated)	12*	·	-4	0	·	0
O=C(Cc1cccnc1)N1CCCCN2[C@H](CO)[C@@H](c3ccc(/C=C/c4ccccc4)cc3)[C@H]2C1	0	-4[16.7 µM]	1	-1	-15	-1
